Experimental data pooled from the literature.
Each line is one published result; the experiments were not run side by side. pIC50: −log10 of the molar value.

Compound | tested on | assay | test system | conditions | quantity | result
CN[C@H](CC(C)C)C(=O)N[C@H]1C(=O)N[C@@H](CC(N)=O)C(=O)N[C@H]2C(=O)N[C@H]3C(=O)N[C@H](C(=O)N[C@H](C(=O)O)c4cc(O)cc(O)c4-c4cc3ccc4O)[C@H](O)c3ccc(c(Cl)c3)Oc3cc2cc(c3O[C@@H]2O[C@H](CO)[C@@H](O)[C@H](O)[C@H]2O[C@H]2C[C@](C)(N)[C@H](O)[C@H](C)O2)Oc2ccc(cc2Cl)[C@H]1O | Streptococcus pyogenes | microbial growth |  |  | MIC | 0.25 µg/mL
COC[C@@H](NC(C)=O)C(=O)NCc1ccc(OCc2ccccc2)cc1 |  | MES seizures | rat | oral | ED50 | < 10 mg/kg
CN[C@H](CC(C)C)C(=O)N[C@H]1C(=O)N[C@@H](CC(N)=O)C(=O)N[C@H]2C(=O)N[C@H]3C(=O)N[C@H](C(=O)N[C@H](C(=O)O)c4cc(O)cc(O)c4-c4cc3ccc4O)[C@H](O)c3ccc(c(Cl)c3)Oc3cc2cc(c3O[C@@H]2O[C@H](CO)[C@@H](O)[C@H](O)[C@H]2O[C@H]2C[C@](C)(N)[C@H](O)[C@H](C)O2)Oc2ccc(cc2Cl)[C@H]1O | Bifidobacterium | microbial growth, agar dilution |  | 48 h | MIC | 2 µg/mL
CCCC(=O)CP(=O)(O)O | Bacillus anthracis | microbial growth | STERNE34F2 |  | MIC | 100 µg/mL
CN1C(=O)CC(=O)N(c2ccccc2)c2cc(Cl)ccc21 |  | MES seizures | rat | intraperitoneal | ED50 | 36.3 mg/kg
CN[C@@H]1[C@H](O)[C@H](NC)[C@H]2O[C@@]3(O)C(=O)C[C@@H](C)O[C@H]3O[C@@H]2[C@H]1O | Bacillus anthracis | microbial growth | STERNE34F2 |  | MIC | 25 µg/mL
CC[C@H]1OC(=O)[C@H](C)[C@@H](O[C@H]2C[C@@](C)(OC)[C@@H](O)[C@H](C)O2)[C@H](C)[C@@H](O[C@@H]2O[C@H](C)C[C@H](N(C)C)[C@H]2O)[C@](C)(O)C[C@@H](C)C(=O)[C@H](C)[C@@H](O)[C@]1(C)O | Bacillus anthracis | microbial growth | 34F2 |  | MIC | 3.13 µM
CC1=NN(CNc2ccc(Cl)cc2)C(=O)C1=NNn1c(-c2ccccc2)nc2ccccc2c1=O | Vibrio cholerae | microbial growth, broth dilution |  | 24 h | MIC | 103 µM
CCCCCCCCCCCCCCCC(=O)NP(=O)(O)O | Bacillus anthracis | microbial growth | STERNE34F2 |  | MIC | > 200 µg/mL
O=C(O)CCCCCCCCCCCCCCCc1ccccc1 | Leishmania infantum | parasite growth | mouse Splenocyte | 72 h, intracellular, amastigote | pIC50 | 5.22 to 5.52
O=C(CCCCC1CCCCC1)NP(=O)(O)O | Bacillus anthracis | microbial growth | STERNE34F2 |  | MIC | > 200 µg/mL
CC1=NN(CNc2ccc(C(=O)O)cc2)C(=O)C1=NNn1c(-c2ccccc2)nc2ccccc2c1=O | Vibrio cholerae | microbial growth, broth dilution |  | 24 h | MIC | 50.5 µM
O=C(CCCCC1CCCCC1)CP(=O)(O)O | Bacillus anthracis | microbial growth | STERNE34F2 |  | MIC | 200 µg/mL
Cn1cnc2nc(NCc3ccc(Cl)c(Cl)c3)[nH]c(=O)c21 | Bifidobacterium | microbial growth, agar dilution |  | 48 h | MIC | > 32 µg/mL
OC[C@H]1O[C@@H](n2cnc3c(NC4CCCC4)ncnc32)[C@H](O)[C@@H]1O |  | MES seizures | rat | oral | ED50 | > 10 mg/kg
CC1=NN(CNc2ccc(O)cc2)C(=O)C1=NNn1c(-c2ccccc2)nc2ccccc2c1=O | Vibrio cholerae | microbial growth, broth dilution |  | 24 h | MIC | 107 µM
CCOC(=O)Nc1ccc(NCc2ccc(F)cc2)cc1N |  | MES seizures | rat | oral | ED50 | 12.1 mg/kg
CC1=NN(CNc2c(O)c(S(=O)(=O)O)cc3ccccc23)C(=O)C1=NNn1c(-c2ccccc2)nc2ccccc2c1=O | Vibrio cholerae | microbial growth, broth dilution |  | 24 h | MIC | 83.7 µM
CCCCCCCC/C=C\CCCCCCCCNC(=O)CP(=O)(O)O | Bacillus anthracis | microbial growth | STERNE34F2 |  | MIC | 0.1 µg/mL
